The source of these data is ChEMBL document CHEMBL1153713, “Effect of chirality of small molecule organofluorine inhibitors of amyloid self-assembly on inhibitor potency” (Bioorg Med Chem Lett, 2009).

Broadly, the inhibition is how much of the control response was suppressed.

A short description of test [1]: Inhibition of amyloid beta (1 to 40) after 140 hrs by thioflavin-T assay. In outline:
(§1)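 Synthetic Aβ1-40 dissolved in 100 mM NaOH (40 mg/ml), diluted to 100 μM final in 10 mM HEPES, 100 mM NaCl, 0.02% NaN3, pH 7.4; inhibitor added from DMSO at inhibitor/Aβ = 10. Incubated at 37°C, 77 rpm shaking, up to 140 h. Aliquots into 5 μM ThT in glycine-NaOH pH 8.5; ex 430/em 484 nm, 0 h background subtracted, normalized to inhibitor-free control.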

Test [2] in a line: Inhibition of amyloid beta (1 to 40) after 94 hrs by thioflavin-T assay relative to control. In outline:
as §1

The nature of test [3]: Inhibition of amyloid beta (1 to 40) fibrillation by atomic force microscopy relative to control. The conditions noted are these: concentration not given here. In outline: (§2)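 Aβ1-40 (100 μM in HEPES/NaCl/NaN3, pH 7.4) incubated with inhibitor (DMSO stock, 10:1 inhibitor:peptide) at 37°C with gentle shaking. Aliquots diluted in the same HEPES buffer, 2-5 μL spotted on freshly cleaved mica. Imaged by non-contact AFM over 10 μm2 scans and compared with inhibitor-free control.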

Test [4] in a line: Inhibition of amyloid beta (1 to 40) fibrillation by atomic force microscopy. The method, boiled down: as §2

Activity calls are given as the source filed them. The calls are words filed in the database; no cut-off is given here.

With `CCOC(=O)[C@](O)(c1c[nH]c2ccc(Cl)cc12)C(F)(F)F`, the outcome in test [1], in test [2] and in test [4] was Active. The inhibition in test [3] was found to be 60%.

On to `CCOC(=O)[C@@](O)(c1c[nH]c2ccc(Cl)cc12)C(F)(F)F`, for which the outcome in test [1], in test [2] and in test [4] was Active. The same compound had an inhibition in test [3] of 60%.

With `CCOC(=O)[C@@](O)(c1c[nH]c2ccc(I)cc12)C(F)(F)F`, the result in test [1], in test [2] and in test [4] was Active.

As for `CCOC(=O)[C@](O)(c1c[nH]c2ccc(Br)cc12)C(F)(F)F`, the result in test [1], in test [2] and in test [4] was Active. The compound also registered an inhibition in test [3] of 60%.

For `CCOC(=O)[C@@](O)(c1c[nH]c2ccc(Br)cc12)C(F)(F)F`, the outcome in test [1], in test [2] and in test [4] was Active.

With `CCOC(=O)[C@](O)(c1c[nH]c2ccc(I)cc12)C(F)(F)F`, the result in test [1], in test [2] and in test [4] was Active.
